# The source made the active and inactive calls. The rule behind the calls is not given here.
# Tests used:
# [1] = biological target: T1, Myeloblastin (Homo sapiens) (UniProt P24158); experiment: Evaluated for the inhibition of Human leukocyte Proteinase 3 (PR-3)
# T1 sequence (whole entry): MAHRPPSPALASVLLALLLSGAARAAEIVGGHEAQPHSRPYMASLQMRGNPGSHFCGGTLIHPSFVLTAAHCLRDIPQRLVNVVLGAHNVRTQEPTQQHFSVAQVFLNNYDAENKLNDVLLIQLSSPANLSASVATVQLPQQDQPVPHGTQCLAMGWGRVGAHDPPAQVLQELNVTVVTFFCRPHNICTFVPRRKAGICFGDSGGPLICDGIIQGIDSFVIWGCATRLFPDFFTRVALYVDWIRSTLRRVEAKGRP
# Summary of the method: (§1)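 PR-3 purified from polymorphonuclear leukocyte granules. Inhibitor in DMSO was incubated with enzyme in 0.1 M phosphate, pH 6.5, in a constant-temperature bath. Aliquots taken over time went into BOC-Ala-p-nitrophenol (20 mM acetonitrile stock) in phosphate buffer. After 30 s, A347.5 was read for 1 min. kobs came from ln(vt/v0) versus time and is reported as kobs/[I] (M-1 s-1).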
# [2] = biological target: T1, Myeloblastin (Homo sapiens); experiment: Evaluated for the inhibition of Human leukocyte Proteinase 3 (PR-3) following a 10-min incubation with a 50-fold excess of inhibitor; settings: concentration not given here
# [3] = biological target: T2, Neutrophil elastase (Homo sapiens) (UniProt P08246); experiment: Evaluated for the inhibition of Human leukocyte elastase
# T2 sequence (whole entry): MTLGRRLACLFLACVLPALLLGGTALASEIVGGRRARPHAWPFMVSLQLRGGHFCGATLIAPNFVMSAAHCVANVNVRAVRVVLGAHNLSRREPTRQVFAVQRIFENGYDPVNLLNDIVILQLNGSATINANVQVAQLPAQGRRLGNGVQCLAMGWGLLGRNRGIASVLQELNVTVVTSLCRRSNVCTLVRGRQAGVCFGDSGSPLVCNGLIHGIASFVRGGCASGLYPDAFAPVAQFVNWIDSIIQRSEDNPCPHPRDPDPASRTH
# [4] = biological target: T1, Myeloblastin (Homo sapiens); experiment: Evaluated for the inhibition of Human leukocyte Proteinase 3 (PR-3); Inactive; summary of the method: as §1
smiles,measurement,setting,value
CC(C)CC1CC(=O)N(OS(C)(=O)=O)C1=O (stereo not drawn),K obs / 1,[1],1200 M⁻¹ s⁻¹
O=C1CCC(=O)N1OS(=O)(=O)/C=C/c1ccccc1,inhibition,[2],< 35%
CCCCC1CC(=O)N(OS(C)(=O)=O)C1=O (stereo not drawn),K obs / 1,[3],4100 M⁻¹ s⁻¹
same,K obs / 1,[1],800 M⁻¹ s⁻¹
CC1CC(=O)N(OS(C)(=O)=O)C1=O (stereo not drawn),K obs / 1,[1],2300 M⁻¹ s⁻¹
O=C1CC(Cc2ccccc2)C(=O)N1OS(=O)(=O)/C=C/c1ccccc1 (stereo not drawn),inhibition,[2],< 35%
CS(=O)(=O)ON1C(=O)CC(Cc2ccccc2)C1=O (stereo not drawn),K obs / 1,[3],1100 M⁻¹ s⁻¹
same,K obs / 1,[4],inactive
CC(C)C1CC(=O)N(OS(C)(=O)=O)C1=O (stereo not drawn),K obs / 1,[1],2200 M⁻¹ s⁻¹
CS(=O)(=O)ON1C(=O)CCC1=O,K obs / 1,[4],inactive
CCC1CC(=O)N(OS(C)(=O)=O)C1=O (stereo not drawn),K obs / 1,[1],13400 M⁻¹ s⁻¹
CCCC1CC(=O)N(OS(C)(=O)=O)C1=O (stereo not drawn),K obs / 1,[3],8600 M⁻¹ s⁻¹
same,K obs / 1,[1],8600 M⁻¹ s⁻¹
CC(C)C1CC(=O)N(OS(=O)(=O)/C=C/c2ccccc2)C1=O (stereo not drawn),K obs / 1,[3],100000 M⁻¹ s⁻¹
same,K obs / 1,[1],8100 M⁻¹ s⁻¹
CCCCC1CC(=O)N(OS(=O)(=O)/C=C/c2ccccc2)C1=O (stereo not drawn),K obs / 1,[1],3800 M⁻¹ s⁻¹
CC(C)CC1CC(=O)N(OS(=O)(=O)/C=C/c2ccccc2)C1=O (stereo not drawn),K obs / 1,[1],10400 M⁻¹ s⁻¹
CC1CC(=O)N(OS(=O)(=O)/C=C/c2ccccc2)C1=O (stereo not drawn),K obs / 1,[1],4500 M⁻¹ s⁻¹
